Legend:
Format in all cases: functional
Nakaseomyces glabratus [1] = assay: Antifungal activity against Candida glabrata clinical isolate obtained from vulvovaginal candidiasis patient assessed as resistant isolates by broth microdilution method
Procedure, shortened: (§1)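 C. glabrata isolates were recovered from cervicovaginal swabs. Species was identified by in-house species-specific real-time PCR and confirmed on chromogenic Candida agar. Susceptibility was tested by CLSI M27-A2 broth microdilution, and isolates were classed as S, S-DD or R from the MIC. Voriconazole categories used proposed breakpoints.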

Nakaseomyces glabratus [2] = assay: Antifungal activity against Candida glabrata clinical isolate obtained from vulvovaginal candidiasis patient assessed as susceptible isolates by broth microdilution method; procedure, shortened: as §1
Nakaseomyces glabratus [3] = assay: Antifungal activity against Candida glabrata clinical isolate obtained from cervicovaginal candidiasis patient assessed as susceptible isolates by broth microdilution method; procedure, shortened: as §1
Nakaseomyces glabratus [4] = assay: Antifungal activity against Candida glabrata clinical isolate overexpressing CDR1 gene obtained from cervicovaginal candidiasis patient assessed as resistant isolates by broth microdilution method
Procedure, shortened: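 Cervicovaginal swab isolates were classed by CLSI M27-A2 broth microdilution MIC. For expression, RNA came from mid-log cultures, column-purified and DNase-treated. Duplex qRT-PCR measured CDR1 (also PDH1, PDR1) against ACT1 as control, in triplicate independent amplifications from the same RNA. A ≥3-fold rise in CDR1 expression […].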

Nakaseomyces glabratus [5] = assay: Antifungal activity against Candida glabrata clinical isolate obtained from cervicovaginal candidiasis patient assessed as susceptible dose-dependent isolates by broth microdilution method; procedure, shortened: as §1

SMILES	Activity (Nakaseomyces glabratus [1]) [%]	Activity (Nakaseomyces glabratus [2]) [%]	Activity (Nakaseomyces glabratus [3]) [%]	Activity (Nakaseomyces glabratus [4]) [%]	Activity (Nakaseomyces glabratus [5]) [%]
OC(Cn1cncn1)(Cn1cncn1)c1ccc(F)cc1F [FLUCONAZOLE]	51.8	15.2	30.9	26.9	42.2
Clc1ccc(COC(Cn2ccnc2)c2ccc(Cl)cc2Cl)c(Cl)c1 (stereo not given) [MICONAZOLE]	–	–	100	–	0
C[C@@H](c1ncncc1F)[C@](O)(Cn1cncn1)c1ccc(F)cc1F [VORICONAZOLE]	–	–	62.3	24	13.7
